Data on 5 compounds can be found in ChEMBL document CHEMBL4304834, “3-Amino-chromanes and Tetrahydroquinolines as Selective 5-HT2B, 5-HT7, or σ1 Receptor Ligands” (ACS Med Chem Lett, 2019).

Assay [1] concerns the target T1, 5-hydroxytryptamine receptor 6 (Homo sapiens, UniProt P50406). In words: Displacement of [3H]-LSD from human recombinant 5-HT6 receptor expressed in stable HEK cells after 90 mins by microbeta scintillation counting method. In kind it is cell-based. A digest of the protocol: (§1)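 Radioligand binding run by the NIMH Psychoactive Drug Screening Program. […] Otherwise Ki comes from sigmoidal curve fits of triplicate measurements in a single experiment, or is averaged over repeated experiments each run in triplicate.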

Assay [2] has as its target T1, 5-hydroxytryptamine receptor 6. Put plainly: Displacement of [3H]-LSD from human recombinant 5-HT6 receptor expressed in stable HEK cells at 10 uM after 90 mins by microbeta scintillation counting method relative to control. In kind it is cell-based. A digest of the protocol:
as §1
(In a radioligand displacement assay an active substance lowers the binding of a labelled ligand.)

Assay [3] has as its target T2, Sigma intracellular receptor 2 (Homo sapiens, UniProt Q5BJF2). Put plainly: Displacement of […] from human recombinant sigma2 receptor expressed in HEKT cells after 90 mins by microbeta scintillation counting method. In kind it is cell-based. The essentials:
(§2)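 Run by NIMH Psychoactive Drug Screening Program. Otherwise, competition binding curves are generated and pKi is taken from a sigmoidal curve fit. Data are either triplicate measurements within one experiment, with the error from the fit, or the mean of repeated experiments, each run in triplicate.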

The target of assay [4] is T3, Muscarinic acetylcholine receptor M5 (Homo sapiens) (UniProt P08912).
T3 sequence (whole entry): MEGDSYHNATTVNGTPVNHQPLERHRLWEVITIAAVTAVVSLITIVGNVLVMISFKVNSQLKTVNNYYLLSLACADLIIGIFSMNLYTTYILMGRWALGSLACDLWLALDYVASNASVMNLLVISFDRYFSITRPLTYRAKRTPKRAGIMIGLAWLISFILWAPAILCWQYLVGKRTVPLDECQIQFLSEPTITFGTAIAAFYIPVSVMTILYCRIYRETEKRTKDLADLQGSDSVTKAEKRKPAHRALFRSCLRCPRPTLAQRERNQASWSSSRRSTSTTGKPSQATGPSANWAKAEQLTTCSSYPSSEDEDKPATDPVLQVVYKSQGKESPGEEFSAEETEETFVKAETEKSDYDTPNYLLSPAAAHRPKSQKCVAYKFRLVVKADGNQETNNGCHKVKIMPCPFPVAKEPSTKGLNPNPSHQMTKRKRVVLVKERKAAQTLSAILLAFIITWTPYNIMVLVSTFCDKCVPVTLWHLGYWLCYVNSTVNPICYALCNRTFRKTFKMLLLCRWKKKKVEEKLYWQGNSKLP
Put plainly: Displacement of [3H]-QNB/[3H]-NMS from human recombinant Muscarinic acetylcholine M5 receptor expressed in stable CHO cells at 10 uM after 90 mins by microbeta scintillation counting method relative to control. In kind it is cell-based.

In assay [5] the target is T2, Sigma intracellular receptor 2. Put plainly: Displacement of […] from human recombinant sigma2 receptor expressed in HEKT cells at 10 uM after 90 mins by microbeta scintillation counting method relative to control. In kind it is cell-based. A digest of the protocol: as §1
In assay [6] the target is T4, Muscarinic acetylcholine receptor M2 (Homo sapiens) (UniProt P08172).
T4 sequence (whole entry): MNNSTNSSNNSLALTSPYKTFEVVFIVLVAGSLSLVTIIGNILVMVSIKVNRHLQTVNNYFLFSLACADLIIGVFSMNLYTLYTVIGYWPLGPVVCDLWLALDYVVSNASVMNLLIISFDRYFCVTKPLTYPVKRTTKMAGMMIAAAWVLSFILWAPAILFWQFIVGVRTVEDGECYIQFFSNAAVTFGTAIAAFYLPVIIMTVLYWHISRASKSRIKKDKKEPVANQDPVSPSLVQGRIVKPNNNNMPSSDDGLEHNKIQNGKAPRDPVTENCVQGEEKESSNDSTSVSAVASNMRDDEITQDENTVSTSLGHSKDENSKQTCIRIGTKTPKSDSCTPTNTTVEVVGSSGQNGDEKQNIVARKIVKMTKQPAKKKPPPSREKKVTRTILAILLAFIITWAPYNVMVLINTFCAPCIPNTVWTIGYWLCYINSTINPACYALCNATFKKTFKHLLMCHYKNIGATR
Put plainly: Displacement of [3H]-QNB/[3H]-NMS from human recombinant Muscarinic acetylcholine M2 receptor expressed in stable CHO cells at 10 uM after 90 mins by microbeta scintillation counting method relative to control. In kind it is cell-based.

For assay [7], the target named is T5, Alpha-2A adrenergic receptor (Homo sapiens, UniProt P08913).
T5 sequence (P08913 whole entry): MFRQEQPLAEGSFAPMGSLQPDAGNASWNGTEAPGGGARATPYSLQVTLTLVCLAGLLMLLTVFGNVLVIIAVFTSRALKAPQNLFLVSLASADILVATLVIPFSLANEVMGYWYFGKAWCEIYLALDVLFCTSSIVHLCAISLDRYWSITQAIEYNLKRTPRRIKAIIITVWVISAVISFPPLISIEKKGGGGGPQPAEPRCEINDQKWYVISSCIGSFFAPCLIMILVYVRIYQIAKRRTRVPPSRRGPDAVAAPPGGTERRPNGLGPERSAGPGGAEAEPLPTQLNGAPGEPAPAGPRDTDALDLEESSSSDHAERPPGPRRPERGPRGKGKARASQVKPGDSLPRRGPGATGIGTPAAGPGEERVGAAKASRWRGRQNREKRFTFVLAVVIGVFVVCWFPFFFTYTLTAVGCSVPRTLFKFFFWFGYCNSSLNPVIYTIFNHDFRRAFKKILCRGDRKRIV
In words: Displacement of [3H]-Rauwolscine from human recombinant adrenergic Alpha2A receptor expressed in stable MDCK cells after 90 mins by microbeta scintillation counting method. In kind it is cell-based. The essentials:
(§3)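 Radioligand binding was run by the NIMH Psychoactive Drug Screening Program. Compounds were first screened at 10 μM. Those giving ≥50% binding were taken to full competition curves. Ki is reported as pKi from a sigmoidal curve fit of triplicate measurements in a single experiment; the error is the curve-fit error.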

Assay [8] addresses 5-hydroxytryptamine receptor 2B (Homo sapiens, UniProt P41595). In words: Displacement of [3H]-LSD from human recombinant 5-HT2B receptor stably expressed in HEK cells after 90 mins by microbeta scintillation counting method. In kind it is cell-based. To be noted: read-out: pKi (converted). A digest of the protocol: as §2
A further assay is filed under the species Rattus norvegicus. Put plainly: Displacement of [3H]-PK11195 from PBR receptor in rat brain at 10 uM incubated for 90 mins by microbeta scintillation counting method relative to control. In kind it is tissue-based. A digest of the protocol:
as §1

For assay [9], the target named is GABA-A receptor; anion channel. Put plainly: Displacement of [3H]-Muscimol from GABAA receptor in rat brain incubated for 90 mins by microbeta scintillation counting method. In kind it is tissue-based. A digest of the protocol:
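Radioligand binding run by the NIMH Psychoactive Drug Screening Program. Otherwise Ki comes from sigmoidal curve fits of triplicate measurements in a single experiment, or is averaged over repeated experiments each run in triplicate.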

Assay [10] has as its target 5-hydroxytryptamine receptor 1D (Homo sapiens, UniProt P28221). In words: Displacement of [3H]5-CT from human recombinant 5-HT1D receptor transiently expressed in HEKT cells after 90 mins by microbeta scintillation counting method. In kind it is cell-based. The essentials:
as §3

Some results are limits rather than exact numbers.

T2 sequence (Q5BJF2 whole entry): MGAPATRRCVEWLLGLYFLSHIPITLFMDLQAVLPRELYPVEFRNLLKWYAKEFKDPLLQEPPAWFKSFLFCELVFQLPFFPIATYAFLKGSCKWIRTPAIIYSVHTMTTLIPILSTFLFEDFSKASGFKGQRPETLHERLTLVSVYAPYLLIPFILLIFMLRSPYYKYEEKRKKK
Chain of 5-hydroxytryptamine receptor 1D (P28221 whole entry): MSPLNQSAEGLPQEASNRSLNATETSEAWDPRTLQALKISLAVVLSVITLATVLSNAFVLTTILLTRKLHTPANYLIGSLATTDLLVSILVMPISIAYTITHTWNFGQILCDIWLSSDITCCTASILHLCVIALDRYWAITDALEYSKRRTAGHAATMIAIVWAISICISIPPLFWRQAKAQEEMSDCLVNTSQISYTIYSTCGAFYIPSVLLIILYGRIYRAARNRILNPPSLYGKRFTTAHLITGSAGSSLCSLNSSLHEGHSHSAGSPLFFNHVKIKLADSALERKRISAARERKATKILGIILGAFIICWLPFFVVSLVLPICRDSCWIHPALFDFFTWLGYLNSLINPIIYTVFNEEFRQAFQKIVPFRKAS
Chain of 5-hydroxytryptamine receptor 2B (P41595 whole entry): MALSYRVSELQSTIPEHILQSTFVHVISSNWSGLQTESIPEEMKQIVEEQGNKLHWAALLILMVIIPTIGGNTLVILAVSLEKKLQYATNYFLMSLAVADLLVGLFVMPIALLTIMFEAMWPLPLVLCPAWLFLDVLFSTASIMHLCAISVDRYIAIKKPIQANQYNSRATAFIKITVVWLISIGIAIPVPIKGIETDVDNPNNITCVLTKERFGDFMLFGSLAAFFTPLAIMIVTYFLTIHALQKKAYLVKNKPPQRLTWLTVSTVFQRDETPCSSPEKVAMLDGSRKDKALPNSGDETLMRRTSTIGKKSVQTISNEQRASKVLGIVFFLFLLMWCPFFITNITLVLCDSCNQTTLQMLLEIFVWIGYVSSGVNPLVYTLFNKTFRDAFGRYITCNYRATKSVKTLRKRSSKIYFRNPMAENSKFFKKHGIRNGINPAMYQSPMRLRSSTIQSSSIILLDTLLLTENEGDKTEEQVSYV
T1 sequence (P50406 whole entry): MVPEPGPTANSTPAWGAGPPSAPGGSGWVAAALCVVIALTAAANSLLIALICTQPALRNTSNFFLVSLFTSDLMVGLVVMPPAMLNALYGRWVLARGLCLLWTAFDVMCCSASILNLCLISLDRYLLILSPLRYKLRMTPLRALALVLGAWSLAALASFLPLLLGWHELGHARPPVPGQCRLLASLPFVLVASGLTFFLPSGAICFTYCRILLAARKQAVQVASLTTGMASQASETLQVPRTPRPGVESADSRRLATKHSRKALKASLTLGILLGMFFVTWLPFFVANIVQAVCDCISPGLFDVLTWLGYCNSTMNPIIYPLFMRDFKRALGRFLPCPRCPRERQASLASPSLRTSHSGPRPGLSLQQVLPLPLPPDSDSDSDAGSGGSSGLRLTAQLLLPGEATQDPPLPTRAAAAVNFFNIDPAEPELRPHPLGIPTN

As for `CC[C@H]1c2cc(OC)ccc2CC[C@@]1(C)N` (racemic), the Ki in [1] was above 10 µM; in assay [3] it was above 10000 nM; in assay [7] it was 6.31 µM; in assay [8], 145 nM; in assay [10], above 10 µM. The inhibition (in assay [2]; in assay [4]; in [5]; in assay [6]; in the assay filed under Rattus norvegicus) was below 50% throughout. Besides, in [9], the pKi (in general, −log10 of the Ki, conventionally taken in molar units) is given as below 5.

Take `C[C@@]12CN(c3ccccc3)c3ccccc3[C@@H]1CCN2` (racemic): the Ki in assay [1] is above 10 µM; in [3], 1000 nM; in [10], above 10 µM.

With `CC[C@H]1c2cc(C)ccc2OC[C@@]1(C)N` (racemic), the Ki in assay [1] is above 10 µM; in [3], above 10000 nM; in assay [7] it was above 10 µM; in assay [8] it was 178 nM; in assay [10], above 10 µM. Further, the inhibition (in assay [2]; in assay [4]; in assay [5]; in [6]; in the assay listed under Rattus norvegicus) was below 50% throughout. The compound further displayed a pKi in [9] below 5.

With `CC[C@H]1c2ccccc2N(c2ccccc2)C[C@@]1(C)N` (racemic), the Ki in [1] is above 10 µM; in assay [3], 631 nM; in [7], 0.398 µM; in [8], 794 nM; in [10], above 10 µM.

As to `COc1cc(OC)c2c(c1)OC[C@@]1(C)NCC[C@@H]21` (racemic), the Ki was above 10 µM in assay [1], above 10000 nM in assay [3], 251 nM in [8] and above 10 µM in assay [10]. In addition, the inhibition (in [2]; in assay [4]; in [5]; in assay [6]; in the assay filed under Rattus norvegicus) was below 50% each time. Also, the pKi in assay [9] is given as below 5.
